Published values from different studies.
Mode: inhibitor
CDK7 with cyclin H: Cyclin-dependent kinase 7, with cyclin H (CDK7, Homo sapiens, UniProt P50613)
CDK7: Cyclin-dependent kinase 7 (CDK7, Homo sapiens, UniProt P50613)

Cc1ccc(Nc2nccc(N(C)c3ccc4c(C)n(C)nc4c3)n2)cc1S(N)(=O)=O — inhibition (CDK7 with cyclin H; enzyme activity; 10 µM): 34%
Cc1ccc(-n2nc(C(C)(C)C)cc2NC(=O)Nc2ccc(OCCN3CCOCC3)c3ccccc23)cc1 — inhibition (CDK7; enzyme activity; 10 µM): 17%
O=C(O)c1cc(O)c(O)c(O)c1 — inhibition (CDK7 with cyclin H; enzyme activity; ADP detection; 10 µM): -3%
COc1cc(-c2cc(-c3ccc(N4CCNCC4)cc3)cnc2C)cc(OC)c1OC — inhibition (CDK7; enzyme activity; 1 µM): 2%
COc1cccc2c(NCc3ccccc3)nc(-n3c(N)nc4ccccc43)nc12 — inhibition (CDK7; target engagement in cells; chemoproteomics; 20 mM): 2.5%
COc1c2c(cc3oc(-c4ccccc4)cc(=O)c13)OCO2 — inhibition (CDK7 with cyclin H; enzyme activity; ADP detection; 10 µM): 94.4%
C=CC(=O)Nc1cc(Nc2nccc(Nc3cc(Cl)c(F)cc3C(C)(C)O)n2)c(OC)cc1N1CC[C@@H](N(C)C)C1 — inhibition (CDK7 with cyclin H; enzyme activity; 1 µM): 14%
COC1=C(OC)C(=O)C(C/C=C(\C)CC/C=C(\C)CC/C=C(\C)CC/C=C(\C)CC/C=C(\C)CC/C=C(\C)CC/C=C(\C)CC/C=C(\C)CC/C=C(\C)CCC=C(C)C)=C(C)C1=O — inhibition (CDK7 with cyclin H; enzyme activity; ADP detection; 10 µM): 6.6%
c1ccc(CNc2nc(N3CCOc4ccccc43)nc3c2CCCC3)cc1 — inhibition (CDK7; target engagement in cells; chemoproteomics; 20 mM): -1.7%
Cn1cnc(Br)c1C1=CN(c2ncnc3[nH]cnc23)CCS1 — inhibition (CDK7; enzyme activity; radiometric; 50 nM): 21.6%
